procasp7 counter = counter-screen for procaspase-3 activators: activators of human procaspase-7; recombinant procaspase-7, Ac-DEVD-pNA absorbance 405 nm; D23A/D198A/D206A triple mutant, cannot self-cleave; scale: DMSO 0, 5 µM enzyme 100; activation, % at 8.5 µM; 0.093% of 330,000 active; AID 463210;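 active = percent activation above the screen-wide mean plus 3 SD, cut at about 25% in these data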
Target sequence (P55210 whole entry D23A/D198A/D206A): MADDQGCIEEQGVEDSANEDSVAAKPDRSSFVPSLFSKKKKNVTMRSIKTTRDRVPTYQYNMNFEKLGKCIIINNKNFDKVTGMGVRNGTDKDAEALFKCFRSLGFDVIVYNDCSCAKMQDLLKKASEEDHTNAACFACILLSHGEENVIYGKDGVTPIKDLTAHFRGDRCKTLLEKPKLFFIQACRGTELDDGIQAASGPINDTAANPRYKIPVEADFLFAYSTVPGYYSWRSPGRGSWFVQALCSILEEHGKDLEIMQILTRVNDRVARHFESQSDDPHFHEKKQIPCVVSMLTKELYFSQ
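Replicates: singlicate. Assay system: Procaspase-7 triple mutant (PC-7 D3A). Signal: 405 nm absorbance of p-nitroaniline. Times: 1 h preincubation, 2 h reaction. Buffer or medium: Zinc-free HEPES pH 7.4 with 300 mM NaCl, 0.01% Triton X-100. Also added: DEVD-pNA substrate. Benchmarks: DMSO wells as 0%, DMSO with 5 µM added PC-7 as 100%.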
MsrA inhibitor = bovine MsrA inhibition | purified bovine MsrA, absorbance read-out | inhibition, % at 15.5 µM | AID 651718 | 0.75% of 360,000 active;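 also: 0% = vehicle wells with enzyme and 100% = reference inhibitor wells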
A1 inh = inhibitors of the anti-apoptotic protein A1, read as caspase activation; MEF A1-2A-BIM cells, Caspase-Glo 3/7 luminescence, 3 h; percent of clofoctol response, vehicle zero; caspase activation, % (concentration not given with the values); 0.066% of 330,000 active;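 active = over half of replicate activation scores above 10%, or exactly half above 10 with the replicate mean above 10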
proCasp3 act = procaspase-3 (human) activation; AID 463141; 0.11% of 330,000 active; P42574; recombinant procaspase-3 D3A, Ac-DEVD-pNA absorbance 405 nm; activation, % at 8.5 µM;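 active = activation above the mean of all tested compounds plus 3 SD, cut at about 21% in these data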;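 also: 0% = DMSO alone and 100% = DMSO wells spiked with extra 5 µM PC-3 D3A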
Target sequence (P42574 whole entry D9A/D28A/D175A): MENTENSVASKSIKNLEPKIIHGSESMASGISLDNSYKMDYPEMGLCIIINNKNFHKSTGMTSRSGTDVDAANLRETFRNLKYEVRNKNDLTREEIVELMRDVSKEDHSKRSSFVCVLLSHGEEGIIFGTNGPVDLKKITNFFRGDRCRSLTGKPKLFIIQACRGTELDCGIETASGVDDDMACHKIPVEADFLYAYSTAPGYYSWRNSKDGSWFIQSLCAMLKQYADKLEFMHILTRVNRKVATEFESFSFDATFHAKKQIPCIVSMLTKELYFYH
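Assay system – Procaspase-3 D3A mutant, all three cleavage aspartates alanine · Controls – DMSO-only low control, 5 µM PC-3 D3A high control · Schedule – 1 h compound preincubation, 2 h substrate hydrolysis at 25 °C · Signal – 405 nm absorbance of p-nitroaniline, reads at 0 and 120 min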
MsrA act = bovine methionine sulfoxide reductase A activation; purified bovine MsrA, absorbance read-out; 0.3% of 360,000 active; activation, % at 10.6 µM; in the data active = activation above about 7.5%;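 also: 0% = vehicle and 100% = reference activator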
MsrA inh confirm = bovine MsrA inhibition, confirmed; shares compounds with MsrA inhibitor; purified bovine MsrA, absorbance read-out; inhibition, % at 15.5 µM; 41% of 2,300 active; AID 651822;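 also: coupled to thioredoxin reductase with NADPH and selenocystamine and DMSO as substrate; 0% = vehicle only and 100% = full effect of reference inhibitor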
Active calls of the source: *. Shown are actives, neighbours in structure and some others; about 1.2% of the full set was active somewhere. Rule as the data show it, unless noted: active = inhibition above about 4.5%; inactive = the rest.

How did CCOC(=O)N1CCN(C(=O)C[C@H]2C[C@@]3(C(=O)OC)C(=C[C@H](C(C)(C)C)O[C@@H]3C)N(CCC3=CCCCC3)C2=O)CC1 do in these assays?
MsrA inhibitor: 0.0

What do the screens show for `CCCCOCCCNC(=O)C[C@H]1C[C@@]2(C(=O)OC)C(=C[C@H](C(C)(C)C)O[C@@H]2C)N(CCC2=CCCCC2)C1=O`?
MsrA inhibitor: 0.7

How did Cc1ccc(C(=O)C2CCN(CC(=O)NCc3ccc(F)cc3)CC2)cc1 do in these assays?
procasp7 counter: 6.1; MsrA inhibitor: 0.2; A1 inh: -0.3; proCasp3 act: 11.2; MsrA act: -0.5

Results for C=CCc1c(C)nc(C)nc1N/N=C/c1ccc(N(C)C)cc1 ?
procasp7 counter: -4.8; MsrA inhibitor: 6.8*; A1 inh: 1.9; proCasp3 act: -15.6; MsrA act: -14.7; MsrA inh confirm: 5.0*

Results for N#C/C(=C(/O)c1ccco1)c1nc2ccccc2[nH]1 ?
procasp7 counter: 6.5; MsrA inhibitor: 7.2*; A1 inh: -1.7; proCasp3 act: -0.7; MsrA act: -12.8; MsrA inh confirm: 4.6*

What do the screens show for `Cc1ccc(/C=N/NC(=S)NCCc2ccccc2)s1`?
procasp7 counter: 3.7; MsrA inhibitor: 0.9; A1 inh: -0.8; proCasp3 act: 2.5; MsrA act: -3.1

How did COc1cc(OC)cc(C(=O)/C=C2\Sc3ccccc3N2C)c1 do in these assays?
procasp7 counter: 8.2; MsrA inhibitor: 0.0; A1 inh: -1.7; proCasp3 act: 15.4; MsrA act: -1.4

What do the screens show for `COCCCNC(=S)N/N=C/c1ccc2c(c1)OCO2`?
procasp7 counter: 0.8; MsrA inhibitor: 5.5*; A1 inh: -0.8; proCasp3 act: 6.7; MsrA act: -3.5; MsrA inh confirm: 4.9*

What do the screens show for `CC(=O)Nc1ccc2nc(-c3ccc(Br)o3)[nH]c2c1`?
procasp7 counter: 1.9; MsrA inhibitor: 2.1; A1 inh: 0.8; proCasp3 act: -2.6; MsrA act: -14.5

Results for CC(=O)Nc1ccc(-c2c(C)cc3oc(=O)cc(-c4ccccc4)c3c2C)cc1 ?
procasp7 counter: -8.1; MsrA inhibitor: 1.2; proCasp3 act: -1.9; MsrA act: -3.1

What do the screens show for `O=c1nc(N/N=C/c2ccccn2)cn[nH]1`?
procasp7 counter: -14.9; MsrA inhibitor: 4.7*; A1 inh: -0.4; proCasp3 act: 4.4; MsrA act: -1.9; MsrA inh confirm: 3.1

How did S=c1[nH]nc(-c2ccc(Cl)cc2)n1/N=C/C=C/c1ccco1 do in these assays?
procasp7 counter: -20.4; MsrA inhibitor: 2.0; A1 inh: -0.5; proCasp3 act: -15.3; MsrA act: -1.4

Results for COc1cccc(-c2cc(C(=O)N/N=C/c3cccc(OC)c3OC)c3ccccc3n2)c1 ?
procasp7 counter: 4.4; MsrA inhibitor: 1.1; A1 inh: 0.6; proCasp3 act: -2.9; MsrA act: -1.7

What do the screens show for `Cc1cc2nc(N3C(=O)CNC3=S)sc2cc1C`?
procasp7 counter: 1.7; MsrA inhibitor: 7.7*; A1 inh: -6.5; proCasp3 act: -3.6; MsrA act: -5.5; MsrA inh confirm: 4.9*

How did S=c1[nH]nc(-c2ccccc2)n1/N=C/C=C/c1ccco1 do in these assays?
procasp7 counter: -21.7; MsrA inhibitor: 5.7*; A1 inh: -0.7; proCasp3 act: -14.7; MsrA act: 1.7; MsrA inh confirm: 6.2*

Results for Cc1[nH]n(-c2ccc([N+](=O)[O-])cc2)c(=O)c1C=NCC1CCCO1 (configuration not stated) ?
procasp7 counter: -2.2; MsrA inhibitor: 6.8*; A1 inh: -0.5; proCasp3 act: 5.1; MsrA act: -10.3; MsrA inh confirm: 5.3*

How did Cc1cc(N2CCNC[C@@H]2C)ccc1N1CCN(Cc2ccccc2)[C@@H](C)C1 do in these assays?
MsrA inhibitor: -0.8

What do the screens show for `COCc1nnc(NC(=O)c2cc3ccccc3o2)s1`?
procasp7 counter: -12.6; MsrA inhibitor: 5.1*; A1 inh: -0.5; proCasp3 act: 4.5; MsrA act: -3.1; MsrA inh confirm: 2.4

Results for Oc1oc(-c2ccccc2)nc1/C=N/c1ccccn1 ?
procasp7 counter: -5.5; MsrA inhibitor: 2.3; A1 inh: -1.5; proCasp3 act: -7.6; MsrA act: -15.9

What do the screens show for `O=C(/C=C\c1cccs1)c1c(O)ccc2ccc(=O)oc12`?
procasp7 counter: 1.4; MsrA inhibitor: 5.4*; A1 inh: 0.2; proCasp3 act: -1.5; MsrA act: -7.3; MsrA inh confirm: 6.3*

What do the screens show for `Cc1ccc2oc(-c3ccco3)cc(=O)c2c1`?
procasp7 counter: 5.7; MsrA inhibitor: 7.7*; A1 inh: -2.5; proCasp3 act: 0.5; MsrA act: -5.7; MsrA inh confirm: 5.4*

What do the screens show for `O=C(c1cnc2sccn2c1=O)N(Cc1ccccc1)c1ccccn1`?
procasp7 counter: -2.5; MsrA inhibitor: 5.0*; A1 inh: 0.1; proCasp3 act: -12.4; MsrA act: -4.2; MsrA inh confirm: 3.0

What do the screens show for `O=C(O)c1cc(-c2c[nH]c3ccccc23)nc2ccc3ccccc3c12`?
procasp7 counter: -10.1; MsrA inhibitor: 3.1; A1 inh: -0.5; proCasp3 act: 3.9; MsrA act: -7.3

What do the screens show for `COc1ccc(C=CC(=O)c2ccc(OC)c(OC)c2)cc1O`?
MsrA inhibitor: 4.7*; MsrA act: -11.4; MsrA inh confirm: 2.7

Results for CN(C)N=Nc1nc2c(c(=O)n(C)c(=O)n2C)n1CC1CO1 (configuration not stated) ?
procasp7 counter: 8.1; MsrA inhibitor: 7.4*; A1 inh: 1.7; proCasp3 act: -3.6; MsrA act: -5.8; MsrA inh confirm: 5.9*

Results for O=C(Nc1ccc2nc(-c3ccc(Br)o3)[nH]c2c1)c1ccco1 ?
procasp7 counter: 1.4; MsrA inhibitor: 6.5*; A1 inh: -1.2; proCasp3 act: 4.2; MsrA act: -9.1; MsrA inh confirm: 6.6*

How did C/C(CC(C)C)=N\Nc1ccc(S(N)(=O)=O)cc1[N+](=O)[O-] do in these assays?
procasp7 counter: 10.6; MsrA inhibitor: 11.4*; A1 inh: -0.4; proCasp3 act: -2.1; MsrA act: -4.8; MsrA inh confirm: 5.6*

Results for Cc1ccc(C2NC(=S)NC3=C2C(=O)CC(C)(C)C3)cc1 (configuration not stated) ?
procasp7 counter: -7.4; MsrA inhibitor: 4.8*; A1 inh: 0.7; proCasp3 act: 1.6; MsrA act: 4.8; MsrA inh confirm: 1.1

What do the screens show for `COC(=O)[C@]12C[C@H](CC(=O)NCC34CC5CC(CC(C5)C3)C4)C(=O)N(Cc3ccccc3)C1=C[C@H](C(C)(C)C)O[C@@H]2C`?
MsrA inhibitor: -0.8
